From article PMC8929335 (Pharmacology Research & Perspectives, 2022)

How the values were obtained:
[1] = NHP brain-to-plasma Kp,uu experiment; type: in vivo, cynomolgus monkeys; settings: cynomolgus, cynomolgus monkey, intravenous
Summary of the method: (§1)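 Cynomolgus monkeys (six total) received a three‐compound cassette in 10% captisol in sterile water as a 15 min IV infusion via saphenous or cephalic vein. Plasma (vena cava, K₂EDTA), lumbar CSF after euthanasia, and excised brain were taken from 2 animals per time point at about 17, 30 and 60 min after infusion start. Samples were quantified by LC‐MS/MS after protein precipitation, and Kp,uu was calculated from unbound concentrations.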

[2] = NHP CSF-to-plasma Kp,uu experiment; type: in vivo, cynomolgus monkeys; settings: cynomolgus, cynomolgus monkey, intravenous
Summary of the method: as §1

[3] = target: T1, breast cancer resistance protein (BCRP) (Homo sapiens, UniProt Q9UNQ0); experiment: BCRP transwell efflux ratio; type: in vitro ADME; settings: B_A Papp (n = 3) / A_B Papp (n = 3)
T1 sequence (Q9UNQ0 1-655): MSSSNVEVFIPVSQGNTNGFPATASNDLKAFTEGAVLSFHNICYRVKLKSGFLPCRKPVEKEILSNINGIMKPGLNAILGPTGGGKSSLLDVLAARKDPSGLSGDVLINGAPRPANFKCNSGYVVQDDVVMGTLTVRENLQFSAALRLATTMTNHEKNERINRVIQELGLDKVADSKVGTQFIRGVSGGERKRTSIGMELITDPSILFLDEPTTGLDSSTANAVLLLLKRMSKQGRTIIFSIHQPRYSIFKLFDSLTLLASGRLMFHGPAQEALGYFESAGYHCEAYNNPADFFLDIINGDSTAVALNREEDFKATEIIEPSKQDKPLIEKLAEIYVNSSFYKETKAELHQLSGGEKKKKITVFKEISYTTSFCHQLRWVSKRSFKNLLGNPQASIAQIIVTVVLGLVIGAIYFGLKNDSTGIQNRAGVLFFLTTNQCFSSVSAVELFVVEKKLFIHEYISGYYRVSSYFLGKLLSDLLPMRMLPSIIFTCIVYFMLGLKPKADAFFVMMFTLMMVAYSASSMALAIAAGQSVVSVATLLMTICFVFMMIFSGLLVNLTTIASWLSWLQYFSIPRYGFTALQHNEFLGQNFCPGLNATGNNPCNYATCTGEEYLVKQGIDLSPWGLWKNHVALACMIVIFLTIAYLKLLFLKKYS

NHP brain tissue binding = type: in vitro ADME; settings: monkey, brain homogenate
Summary of the method: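 Brain was homogenized in PBS at 1:3 (w:v) and dialysed against PBS in a rapid equilibrium dialysis device for 18 h at 37°C, 5% CO₂, shaking at 150 rpm. Samples were matrix‐matched, precipitated with acetonitrile containing internal standard, and analysed by LC‐MS/MS. fu = receiver/donor peak‐area ratio, corrected for dilution factor 4.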

[4] = NHP brain-to-plasma and CSF-to-plasma Kp,uu time course experiment; type: in vivo, cynomolgus monkeys; settings: IV infusion for 15 min
Summary of the method: as §1

[5] = MDCK A-B passive permeability; type: in vitro ADME, canine; settings: dog
Summary of the method: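 MDCKII cells seeded at 60 000 cells/cm² on 1 µm pore transwell inserts and used on day 4. Test compound at 1 µM in HBSS added to donor, with 0.1% BSA in receiver. Donor sampled at 0 min; donor and receiver sampled at 90 min, 37°C, analysed by LC‐MS/MS. Papp = (dQ/dt)/(A×C0). Monolayer integrity confirmed by lucifer yellow A‐B <2%; recovery >70%.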

MDR1 = MDR1 (Homo sapiens, UniProt P08183); experiment: NIH MDR1-MDCKI transwell efflux assay; type: in vitro ADME
Sequence of MDR1 (P08183 whole entry): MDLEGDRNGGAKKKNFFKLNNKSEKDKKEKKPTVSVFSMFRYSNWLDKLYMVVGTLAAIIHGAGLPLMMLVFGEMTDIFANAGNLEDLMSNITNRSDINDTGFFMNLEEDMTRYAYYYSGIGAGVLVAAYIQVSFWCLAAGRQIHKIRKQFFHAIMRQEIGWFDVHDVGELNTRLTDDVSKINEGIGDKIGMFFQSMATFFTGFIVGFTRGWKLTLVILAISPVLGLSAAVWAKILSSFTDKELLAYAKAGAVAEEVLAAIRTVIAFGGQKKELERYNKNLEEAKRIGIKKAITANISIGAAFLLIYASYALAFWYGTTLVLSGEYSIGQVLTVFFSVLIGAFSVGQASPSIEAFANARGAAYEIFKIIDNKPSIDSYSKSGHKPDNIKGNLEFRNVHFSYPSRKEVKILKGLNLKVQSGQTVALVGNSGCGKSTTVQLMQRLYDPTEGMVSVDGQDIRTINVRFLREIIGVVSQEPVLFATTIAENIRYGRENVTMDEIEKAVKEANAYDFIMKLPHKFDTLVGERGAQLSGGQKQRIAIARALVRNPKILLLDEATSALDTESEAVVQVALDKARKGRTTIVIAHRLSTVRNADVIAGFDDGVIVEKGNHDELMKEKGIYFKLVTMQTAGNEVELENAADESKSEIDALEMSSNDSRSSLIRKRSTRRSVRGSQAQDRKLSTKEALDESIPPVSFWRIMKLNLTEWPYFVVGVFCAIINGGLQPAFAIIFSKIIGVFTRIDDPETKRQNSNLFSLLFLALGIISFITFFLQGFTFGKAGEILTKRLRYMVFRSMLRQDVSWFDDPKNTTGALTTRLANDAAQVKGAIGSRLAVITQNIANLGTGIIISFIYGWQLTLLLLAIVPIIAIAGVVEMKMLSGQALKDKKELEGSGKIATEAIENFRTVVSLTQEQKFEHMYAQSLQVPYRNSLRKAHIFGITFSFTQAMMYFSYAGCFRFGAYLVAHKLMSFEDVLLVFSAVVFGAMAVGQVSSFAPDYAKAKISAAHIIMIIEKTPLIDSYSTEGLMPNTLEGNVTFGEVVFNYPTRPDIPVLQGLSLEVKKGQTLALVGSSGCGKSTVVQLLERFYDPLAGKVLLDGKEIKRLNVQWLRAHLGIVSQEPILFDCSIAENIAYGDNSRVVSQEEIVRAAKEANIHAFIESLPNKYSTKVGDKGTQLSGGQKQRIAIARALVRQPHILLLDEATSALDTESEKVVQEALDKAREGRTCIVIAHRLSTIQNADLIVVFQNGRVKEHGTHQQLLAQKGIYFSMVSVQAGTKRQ

Structure (SMILES)	Kp uu [1]	Kp uu at 1 h [2]	BCRP ER [3]	fraction unbound at 18 h (NHP brain tissue binding)	Time for unbound brain concentration to reach equilibrium with unbound plasma concentration [4] [min]	Time for lumbar CSF to equilibrate with plasma ([4]; lumbar CSF)	Papp A→B at 90 min, 1 µM [5] [×10⁻⁶ cm/s]	MDR1/BCRP substrate classification (MDR1; ER of 3 as cutoff to classify substrates)	efflux ratio at 90 min, 1 µM (MDR1; human, MDCK-MDR1)	ER in NIH MDR1 assay relative to current MDR1 assay (MDR1; NIH MDR1-MDCKI vs internal MDR1-MDCKII)
Cc1cc(=O)n(-c2ccccc2)n1C [Antipyrine]	0.96	1	0.9	~1	≤ 15	~ 1 h	32.8 ± 9	no MDR1/BCRP efflux transporter interactions	1	
C=C[C@H]1C[N@@]2CC[C@H]1C[C@@H]2[C@@H](O)c1ccnc2ccc(OC)cc12 [quinidine]										more than 10 fold
